Calls of active or inactive are those of the source. The rule behind the calls is not given here.
Experiments:
Glucagon receptor [1] = target: Glucagon receptor (Homo sapiens, UniProt P47871); test: Binding affinity to human cloned GluR expressed in BHK cells; format: cell-based
Procedure, shortened: (§1)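 Competitive binding on purified plasma membranes from BHK cells expressing the cloned human receptor (glucagon, GIP or GLP-1 receptor). The glucagon receptor protocol follows earlier published work, and the GIP and GLP-1 assays were done the same way.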

[2] = target: T1, Gastric inhibitory polypeptide receptor (Homo sapiens, UniProt P48546); test: Binding affinity to human cloned GIPR expressed in BHK cells; format: cell-based; procedure, shortened: as §1
T1 sequence (P48546 whole entry): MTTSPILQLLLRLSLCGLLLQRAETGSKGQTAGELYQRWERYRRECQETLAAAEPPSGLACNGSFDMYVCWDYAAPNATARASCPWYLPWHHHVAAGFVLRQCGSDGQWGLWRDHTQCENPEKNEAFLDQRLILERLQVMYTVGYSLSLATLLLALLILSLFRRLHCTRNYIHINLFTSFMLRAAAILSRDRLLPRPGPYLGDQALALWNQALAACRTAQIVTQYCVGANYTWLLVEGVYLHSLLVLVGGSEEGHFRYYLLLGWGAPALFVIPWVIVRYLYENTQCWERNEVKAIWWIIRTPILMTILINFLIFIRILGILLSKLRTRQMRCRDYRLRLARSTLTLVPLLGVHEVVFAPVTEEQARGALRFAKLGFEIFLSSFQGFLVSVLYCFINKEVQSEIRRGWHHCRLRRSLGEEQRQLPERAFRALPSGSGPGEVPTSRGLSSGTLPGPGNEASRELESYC

[3] = target: Glucagon-like peptide 1 receptor (Homo sapiens, UniProt P43220); test: Binding affinity to human cloned GLP1R expressed in BHK cells; format: cell-based; procedure, shortened: as §1
BHK = test: Selectivity ratio of IC50 for human cloned GluR to IC50 for human cloned GLP1R expressed in BHK cells; format: cell-based
[4] = Half life in Sprague-Dawley rat at 2 mg/kg, iv; format: ADME, organism-based; parameters: dose 2 mg/kg, route intravenous; details: in vivo
Procedure, shortened: (§2)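 Fasted male Sprague-Dawley rats (~200 g) were given 2 mg/kg iv or 4 mg/kg po. Vehicle: 5% ethanol, 20% propylene glycol, 10% hydroxypropyl-β-cyclodextrin in phosphate buffer pH 7.5-8.0. EDTA blood was taken by heart puncture under CO2 at 5-360 min (iv) or 15-360 min (po). Plasma was analysed by HTLC-MS/MS, with noncompartmental PK analysis.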

[5] = Oral bioavailability in Sprague-Dawley rat at 4 mg/kg; format: ADME, organism-based; details: in vivo; procedure, shortened: as §2
Glucagon receptor [6] = target: Glucagon receptor (Rattus norvegicus, UniProt P30082); test: Binding affinity to GlucR in rat liver membrane; format: cell membranes
Procedure, shortened: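 Competitive binding on isolated rat liver membrane preparations, run by the same protocol as the human glucagon receptor binding assay.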

Hepatocyte [7] = test: Inhibition of glucagon-stimulated glycogenolysis in rat hepatocytes; format: functional, cell-based
Procedure, shortened: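 Isolated, cultured primary rat hepatocytes were loaded with glycogen and stimulated with 0.5 nM glucagon plus increasing compound concentrations in medium containing 0.1% HSA. Glucose released into the medium was measured after 60 min, and IC50 was derived.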

Hepatocyte [8] = test: Inhibition of adrenaline-stimulated glycogenolysis in rat hepatocytes up to 25 uM; format: functional, cell-based
Procedure, shortened: (§3)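 Glycogen-loaded cultured primary rat hepatocytes, either unstimulated (basal) or adrenaline-stimulated, in medium with 0.1% HSA. Compounds were tested at concentrations up to 25 µM, and glycogenolysis was read as glucose release.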

Hepatocyte [9] = test: Inhibition of basal glycogenolysis in rat hepatocytes up to 25 uM; format: functional, cell-based; procedure, shortened: as §3
Hepatocyte [10] = test: Increase in lactate production in rat hepatocytes; format: functional, cell-based
Rattus norvegicus = test: Inhibition of glucagon-stimulated increase in blood glucose levels in iv dosed Sprague-Dawley rat administered 5 mins before glucagon challenge; format: functional
Procedure, shortened: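 Nonfasted male Sprague-Dawley rats (200 g) were anaesthetized with sc fentanyl/fluanisone plus midazolam. Compound was given via jugular catheter at 0, 3 or 10 mg/kg, followed 5 min later by iv glucagon 3 µg/kg. Tail-tip blood glucose was sampled at 25 and 5 min before compound and 10 min after glucagon. Response = 10-min value minus mean basal.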

Mus musculus = test: Reduction of hyperglycemia in leptin-deficient obese type-2 diabetes ob/ob mouse model at 100 mg/kg, po after 6 hrs; format: functional, organism-based; parameters: dose 100 mg/kg
Procedure, shortened: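 Male ob/ob mice (11-13 weeks), selected for highest blood glucose and randomized to matched groups. Dosed 0 or 100 mg/kg by oral gavage in the morning, with food withheld for 6 h. Blood glucose was measured ~1/2 h predose and at 2, 4, 6 and 24 h, expressed as change from baseline.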

[11] = target: T2, Gastric inhibitory polypeptide receptor (Rattus norvegicus, UniProt P43219); test: Binding affinity to GIPR in rat liver membrane; format: cell membranes
T2 sequence (P43219 whole entry): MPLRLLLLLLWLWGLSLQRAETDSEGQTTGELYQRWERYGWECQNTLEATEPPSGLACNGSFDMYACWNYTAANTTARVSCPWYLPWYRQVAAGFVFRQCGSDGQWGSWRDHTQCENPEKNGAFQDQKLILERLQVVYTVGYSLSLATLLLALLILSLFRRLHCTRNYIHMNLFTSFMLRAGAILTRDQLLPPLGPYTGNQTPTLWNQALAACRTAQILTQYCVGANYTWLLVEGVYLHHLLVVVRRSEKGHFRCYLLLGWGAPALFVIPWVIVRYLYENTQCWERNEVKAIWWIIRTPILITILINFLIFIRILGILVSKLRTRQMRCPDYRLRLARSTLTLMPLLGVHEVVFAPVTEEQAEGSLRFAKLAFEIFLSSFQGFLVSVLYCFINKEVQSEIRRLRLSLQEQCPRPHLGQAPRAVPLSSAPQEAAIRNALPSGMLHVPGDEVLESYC

Pancreas = test: Inhibition of GIP-stimulated insulin secretion in rat pancreas; format: functional, tissue-based
Procedure, shortened: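 Isolated perfused rat pancreas: 80 mg/dL glucose at 1-4 min, then 160 mg/dL glucose with compound at 5-50 min, and 500 pM GIP infused at 15-34 min. Portal outflow was collected each minute and insulin measured by radioimmunoassay; n = 4 per group.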

Glucagon receptor (Homo sapiens, UniProt P47871), sequence (P47871 whole entry): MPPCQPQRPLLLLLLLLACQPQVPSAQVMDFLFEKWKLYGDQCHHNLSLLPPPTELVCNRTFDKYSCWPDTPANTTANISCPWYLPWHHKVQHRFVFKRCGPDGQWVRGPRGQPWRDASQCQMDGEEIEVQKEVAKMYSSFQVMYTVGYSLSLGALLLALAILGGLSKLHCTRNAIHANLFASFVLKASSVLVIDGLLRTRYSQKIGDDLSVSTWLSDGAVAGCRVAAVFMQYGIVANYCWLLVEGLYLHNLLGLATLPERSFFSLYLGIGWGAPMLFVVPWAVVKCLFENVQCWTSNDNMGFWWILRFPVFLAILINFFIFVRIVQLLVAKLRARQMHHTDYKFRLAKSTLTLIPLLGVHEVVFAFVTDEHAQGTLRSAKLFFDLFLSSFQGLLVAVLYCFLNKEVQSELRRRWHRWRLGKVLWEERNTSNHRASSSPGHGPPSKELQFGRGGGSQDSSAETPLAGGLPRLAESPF
Glucagon receptor (Rattus norvegicus, UniProt P30082), sequence (P30082 whole entry): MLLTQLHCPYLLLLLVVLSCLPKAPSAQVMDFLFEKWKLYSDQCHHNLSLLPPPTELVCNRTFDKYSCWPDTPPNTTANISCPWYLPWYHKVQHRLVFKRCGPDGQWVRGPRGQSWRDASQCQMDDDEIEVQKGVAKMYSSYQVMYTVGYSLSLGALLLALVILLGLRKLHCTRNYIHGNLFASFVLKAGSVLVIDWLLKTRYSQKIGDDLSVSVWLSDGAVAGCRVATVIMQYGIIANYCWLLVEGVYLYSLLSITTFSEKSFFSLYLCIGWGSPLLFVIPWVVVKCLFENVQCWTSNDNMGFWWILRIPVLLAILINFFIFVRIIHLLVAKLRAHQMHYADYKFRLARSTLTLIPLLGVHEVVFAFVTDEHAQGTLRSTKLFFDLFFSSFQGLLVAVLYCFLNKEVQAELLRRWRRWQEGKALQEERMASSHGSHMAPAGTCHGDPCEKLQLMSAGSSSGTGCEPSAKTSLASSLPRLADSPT
Glucagon-like peptide 1 receptor, sequence (P43220 whole entry): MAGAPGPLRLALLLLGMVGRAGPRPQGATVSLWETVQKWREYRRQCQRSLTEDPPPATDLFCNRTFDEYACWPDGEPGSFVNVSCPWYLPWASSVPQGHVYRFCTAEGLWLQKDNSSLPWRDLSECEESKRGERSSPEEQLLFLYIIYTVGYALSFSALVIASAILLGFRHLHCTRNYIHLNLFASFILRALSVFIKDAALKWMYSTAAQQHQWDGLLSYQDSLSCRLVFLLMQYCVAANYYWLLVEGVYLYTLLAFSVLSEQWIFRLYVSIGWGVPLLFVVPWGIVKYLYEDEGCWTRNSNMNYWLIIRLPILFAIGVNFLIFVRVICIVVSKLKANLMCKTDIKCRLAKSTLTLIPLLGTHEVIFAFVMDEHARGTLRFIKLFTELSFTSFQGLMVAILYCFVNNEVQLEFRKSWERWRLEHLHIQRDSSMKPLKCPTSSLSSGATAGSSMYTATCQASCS

Row | SMILES | IC50 (Glucagon receptor [1]) [nM] | IC50 [2] [nM] | IC50 [3] [nM] | further results
1 | O=C(NCC(O)C(=O)O)c1ccc(CN(C(=O)Nc2cc(Cl)cc(Cl)c2)c2ccc(C3=CCCCC3)cc2)cc1 (racemic) | 14 | 701 | – | –
2 | O=C(NC[C@@H](O)C(=O)O)c1ccc(CN(C(=O)Nc2cc(Cl)cc(Cl)c2)c2ccc(C3=CCCCC3)cc2)cc1 | 3.9 | 359 | 17000 | Ratio IC50 (BHK): 4300; half-life [4]: 53 min; bioavailability [5]: 32%; IC50 (Glucagon receptor [6]): 43 nM; IC50 (Hepatocyte [7]): 200 nM; Activity (Hepatocyte [8]): inactive; Activity (Hepatocyte [9]): inactive; Activity (Hepatocyte [10]): Active; Activity (Rattus norvegicus): Dose-dependent effect; minimal effective dose (Rattus norvegicus; read-out: MED): 3 mg/kg; Activity (Mus musculus): Active; IC50 [11]: 501 nM
3 | O=C(NC[C@@H](O)C(=O)O)c1ccc(CN(C(=O)Nc2ccc3c(c2)C(F)(F)OC(F)(F)O3)c2ccc(C3=CCCCC3)cc2)cc1 | 6 | 83 | – | –
4 | CS(=O)(=O)c1cc(NC(=O)N(Cc2ccc(C(=O)NC[C@@H](O)C(=O)O)cc2)c2ccc(C3=CCCCC3)cc2)ccc1OC(F)(F)F | 5 | 497 | – | half-life [4]: 55 min; bioavailability [5]: 10%
5 | CC(C)(C)c1ccc(N(Cc2ccc(C(=O)NCCC(=O)O)cc2)C(=O)Nc2ccc(OC(F)(F)F)cc2)cc1 | 36 | 38 | 10800 | –
6 | CO[C@H](CNC(=O)c1ccc(CN(C(=O)Nc2cc(Cl)cc(Cl)c2)c2ccc(C3=CCCCC3)cc2)cc1)C(=O)O | 693 | 3020 | 21800 | –
7 | N#Cc1ccc(NC(=O)N(Cc2ccc(C(=O)NC[C@@H](O)C(=O)O)cc2)c2ccc(C3CCCCC3)cc2)cc1C(F)(F)F | 9 | 198 | – | –
8 | O=C(NC[C@@H](O)C(=O)O)c1ccc(CN(C(=O)Nc2ccc(SC(F)(F)F)cc2)c2ccc(C3CCCCC3)cc2)cc1 | 6 | 12 | – | –
9 | COc1cc(NC(=O)N(Cc2ccc(C(=O)NC[C@@H](O)C(=O)O)cc2)c2ccc(C3=CCCCC3)cc2)cc(C(F)(F)F)c1 | 14 | 279 | – | half-life [4]: 53 min; bioavailability [5]: 7%
10 | CC(C)(C)C1CCC(N(Cc2ccc(C(=O)NCCC(=O)O)cc2)C(=O)Nc2ccc(OC(F)(F)F)cc2)CC1 (stereo not given) | 23.4 | 28.3 | 2540 | IC50 (Glucagon receptor [6]): 23 nM; IC50 [11]: 42 nM; Activity (Pancreas): Active
11 | O=C(NC[C@H](O)C(=O)O)c1ccc(CN(C(=O)Nc2cc(Cl)cc(Cl)c2)c2ccc(C3=CCCCC3)cc2)cc1 | 51 | 445 | 9320 | –
12 | CC(C)(C)[C@H]1CC[C@H](N(Cc2ccc(C(=O)NC[C@@H](O)C(=O)O)cc2)C(=O)Nc2cc(C(F)(F)F)cc(C(F)(F)F)c2)CC1 | 8 | 87 | 7730 | half-life [4]: 41 min; bioavailability [5]: 11%
13 | COc1cc(NC(=O)N(Cc2ccc(C(=O)NC[C@@H](O)C(=O)O)cc2)c2ccc(C3CCCCC3)cc2)cc(C(F)(F)F)c1 | 9 | 145 | – | –
14 | O=C(NC[C@@H](O)C(=O)O)c1ccc(CN(C(=O)Nc2cc(Br)cc(C(F)(F)F)c2)c2ccc(C3=CCCCC3)cc2)cc1 | 7 | 380 | – | half-life [4]: 46 min; bioavailability [5]: 14%
15 | CC(C)(C)c1cccc(NC(=O)N(Cc2ccc(C(=O)NC[C@@H](O)C(=O)O)cc2)c2ccc(C3CCCCC3)cc2)c1 | 18 | 74 | – | –
16 | O=C(O)CCNC(=O)c1ccc(CN(C(=O)Nc2cc(Cl)cc(Cl)c2)c2ccc(C3=CCCCC3)cc2)cc1 | 12 | 64 | 5000 | Ratio IC50 (BHK): 400; IC50 (Glucagon receptor [6]): 36 nM; IC50 (Hepatocyte [7]): 820 nM; Activity (Hepatocyte [8]): inactive; Activity (Hepatocyte [9]): inactive; Activity (Hepatocyte [10]): Active; IC50 [11]: 216 nM; Activity (Pancreas): Active
17 | O=C(NC[C@@H](O)C(=O)O)c1ccc(CN(C(=O)Nc2ccccc2)c2ccc(C3=CCCCC3)cc2)cc1 | 166 | 1390 | – | –
18 | O=C(NC[C@@H](O)C(=O)O)c1ccc(CN(C(=O)Nc2cc(Cl)cc(Cl)c2)c2ccc(C3CCCCC3)cc2)cc1 | 4 | 93 | – | –
19 | O=C(NC[C@@H](O)C(=O)O)c1ccc(CN(C(=O)Nc2cccc(Cl)c2)c2ccc(C3=CCCCC3)cc2)cc1 | 14 | 406 | – | –
20 | CC(C)(C)[C@H]1CC[C@H](N(Cc2ccc(C(=O)NCCC(=O)O)cc2)C(=O)Nc2cc(C(F)(F)F)cc(C(F)(F)F)c2)CC1 | 16 | 93 | – | –
21 | CSc1cccc(NC(=O)N(Cc2ccc(C(=O)NC[C@@H](O)C(=O)O)cc2)c2ccc(C3CCCCC3)cc2)c1 | 9 | 411 | – | half-life [4]: 43 min; bioavailability [5]: 8%
22 | CC(C)(C)[C@H]1CC[C@H](N(Cc2ccc(C(=O)NC[C@H](O)C(=O)O)cc2)C(=O)Nc2cc(C(F)(F)F)cc(C(F)(F)F)c2)CC1 | 82 | 373 | 4880 | –
23 | O=C(NC[C@@H](O)C(=O)O)c1ccc(CN(C(=O)Nc2cccc(Br)c2)c2ccc(C3CCCCC3)cc2)cc1 | 8 | 216 | – | half-life [4]: 72 min; bioavailability [5]: 21%
24 | CC(C)(C)c1ccc(N(Cc2ccc(C(=O)NCC(O)C(=O)O)cc2)C(=O)Nc2ccc(OC(F)(F)F)cc2)cc1 (racemic) | 55 | 315 | – | –
25 | Cc1cc(C)cc(NC(=O)N(Cc2ccc(C(=O)NC[C@@H](O)C(=O)O)cc2)[C@H]2CC[C@H](C(C)(C)C)CC2)c1 | 27 | 220 | – | –
26 | Cc1cc(NC(=O)N(Cc2ccc(C(=O)NC[C@@H](O)C(=O)O)cc2)[C@H]2CC[C@H](C(C)(C)C)CC2)cc(C(F)(F)F)c1 | 10 | 98 | – | –

Reference: ChEMBL document CHEMBL1140036, “Novel glucagon receptor antagonists with improved selectivity over the glucose-dependent insulinotropic polypeptide receptor” (J Med Chem, 2008)
